{"data": "Assay results pooled from the literature", "cell line": "A549"}
{"SMILES": "COc1ccc(-c2nc(C(=O)Nc3nnc(-c4cc5ccccc5[nH]4)s3)cc3c2[nH]c2ccccc23)cc1", "read-out": "cell growth or viability", "method": "MTT", "time": "72 h", "IC50 [µM]": 2.82}
{"SMILES": "COc1cc(C=C(C(=O)/C=C/c2ccc(OC)c(OC)c2)C(=O)/C=C/c2ccc(OC)c(OC)c2)ccc1O", "read-out": "colony formation", "time": "9 days", "IC50 [µM]": "< 0.2"}
{"SMILES": "C=CC(=O)Nc1cc(Nc2nc(N3CCc4sccc4C3)c3sccc3n2)c(OC)cc1N1CCN(C)CC1", "read-out": "cell growth or viability", "method": "MTT", "IC50 [µM]": 1.96}
{"SMILES": "COCCCOc1ccnc(COc2ccc(NC(=O)Nc3cccc(C(F)(F)F)c3)cc2)c1C", "read-out": "cell growth or viability", "method": "MTT", "time": "72 h", "IC50 [µM]": 4.38}
{"SMILES": "Cc1c(NC(=O)c2ccc(C(C)(C)C)cc2)cccc1-c1cn(C)c(=O)c(Nc2ccc(C(=O)N3CCOCC3)cc2)n1", "read-out": "cell growth or viability", "IC50 [µM]": "> 10"}
{"SMILES": "COc1cc2ncnc(Nc3ccc(F)c(Cl)c3)c2cc1NC(=O)N/N=C/c1cccn1CCN(C)C", "read-out": "cell growth or viability", "method": "MTT", "time": "72 h", "IC50 [µM]": 4.3}
{"SMILES": "COc1ccccc1/C=C/CNCC(O)COc1cccc2[nH]c3ccccc3c12 (centres unmarked)", "read-out": "cell growth or viability", "method": "CCK-8", "time": "72 h", "IC50 [µM]": 7.9}
{"SMILES": "COc1cccc(Oc2ccccc2NC(=O)CNC(=O)c2c(C)cc(C)cc2C)c1", "read-out": "cell growth or viability", "IC50 [µM]": 4.7}
{"SMILES": "O=C(N/N=C/c1cccn1CCN1CCOCC1)Nc1cc2c(Nc3ccc(F)c(Cl)c3)ncnc2cc1O[C@H]1CCOC1", "read-out": "cell growth or viability", "method": "MTT", "time": "72 h", "IC50 [µM]": 1.32}
{"SMILES": "CN1C(=O)/C(=N\\NC(=O)c2cc3ccccc3[nH]2)c2cc(F)ccc21", "read-out": "cell growth or viability", "IC50 [µM]": 2.82}
{"SMILES": "O=C(/C=C/C=C/c1ccc2c(c1)OCO2)N1CCCCC1", "read-out": "cell growth or viability", "method": "SRB", "IC50 [µM]": 280}
{"SMILES": "O=C(NC(=S)NCCCNC(=S)NC(=O)c1ccc2ccccc2c1)c1ccc2ccccc2c1", "read-out": "cell growth or viability", "time": "48 h", "IC50 [µM]": 2.41}
{"SMILES": "COc1cc2ncnc(Nc3ccc(F)c(Cl)c3)c2cc1NC(=O)N/N=C/c1cccn1CCN1CCCC1", "read-out": "cell growth or viability", "method": "MTT", "time": "72 h", "IC50 [µM]": 0.35}
{"SMILES": "CC1=C(O)C(=O)C=C2C1=CC=C1[C@@]2(C)CC[C@@]2(C)[C@@H]3C[C@](C)(C(=O)OCCCOc4ccccc4)CC[C@]3(C)CC[C@]12C", "read-out": "cell growth or viability", "method": "MTT", "time": "48 h", "IC50 [µM]": 5.39}
{"SMILES": "O=C(NNC(=O)c1ccc(Nc2nccc(-c3ccccn3)n2)cc1)NC1CCCC1", "read-out": "cell growth or viability", "method": "MTT", "IC50 [µM]": "> 40"}
{"SMILES": "CCOc1ccc(/C=C2\\SC(=S)N(CC(=O)Nc3ccccc3)C2=O)cc1", "read-out": "cell growth or viability", "method": "MTT", "IC50 [µM]": 10.3}
{"SMILES": "Cc1c(OCC(F)(F)F)ccnc1COc1ccc(NC(=O)Nc2ccc(Cl)c(C(F)(F)F)c2)cc1", "read-out": "cell growth or viability", "method": "MTT", "time": "72 h", "IC50 [µM]": 4.35}
{"SMILES": "C=CC(=O)Nc1cc(Nc2nc(N3CCc4sccc4C3)c3cccnc3n2)c(OC)cc1N1CCN(C(C)=O)CC1", "read-out": "cell growth or viability", "method": "MTT", "IC50 [µM]": "> 50"}
{"SMILES": "CN1CCN(CCn2cccc2/C=N/NC(=O)Nc2cc3c(Nc4ccc(F)c(Cl)c4)ncnc3cc2O[C@H]2CCOC2)CC1", "read-out": "cell growth or viability", "method": "MTT", "time": "72 h", "IC50 [µM]": 3.02}
{"SMILES": "CCC(=O)Nc1cc(Nc2nc(N3CCc4sccc4C3)c3cccnc3n2)c(OC)cc1N1CCOCC1", "read-out": "cell growth or viability", "method": "MTT", "IC50 [µM]": "> 50"}
{"SMILES": "Cc1cc(=O)[nH]n1C(=O)c1ccc(-n2c(C)ccc2C)cc1", "read-out": "cell growth or viability", "method": "MTT", "time": "72 h", "IC50 [µM]": 208}
{"SMILES": "COc1ccccc1C#CCNCC(O)COc1cccc2[nH]c3ccccc3c12 (centres unmarked)", "read-out": "cell growth or viability", "method": "CCK-8", "time": "72 h", "IC50 [µM]": "> 100"}
{"SMILES": "COc1cc(N(C)CCN(C)C)c(NC(=O)C=C(C)C)cc1Nc1nc(Nc2cnn(C)c2)c2sccc2n1", "read-out": "cell growth or viability", "method": "MTT", "IC50 [µM]": 1.56}
{"SMILES": "COc1ccc(-c2csc(Nc3ccc4c(O)ncnc4c3)n2)cc1", "read-out": "cell growth or viability", "method": "MTT", "IC50 [µM]": 25}
{"SMILES": "COc1ccccc1/C=C/CNCC(O)COc1ccc2c(c1)[nH]c1ccccc12 (centres unmarked)", "read-out": "cell growth or viability", "method": "CCK-8", "time": "72 h", "IC50 [µM]": 6.8}
{"SMILES": "CCCCCCCCCCCC(=O)Oc1c(C)c(O)c(C(=O)/C=C/c2ccccc2)c(OC)c1C", "read-out": "cell growth or viability", "method": "SRB", "time": "72 h", "IC50 [µM]": "> 50"}
{"SMILES": "COc1ccccc1/C=C/CNCC(O)COc1ccc(C2CCCCC2)cc1 (centres unmarked)", "read-out": "cell growth or viability", "method": "CCK-8", "time": "72 h", "IC50 [µM]": 11.2}
{"SMILES": "C=C(Cl)C(=O)Nc1cc(Nc2nc(N3CCCC3)c3sccc3n2)c(OC)cc1N(C)CCN(C)C", "read-out": "cell growth or viability", "method": "MTT", "IC50 [µM]": 4.54}
{"SMILES": "COc1ccnc(COc2ccc(NC(=O)Nc3ccc(Cl)cc3)cc2)c1OC", "read-out": "cell growth or viability", "method": "MTT", "time": "72 h", "IC50 [µM]": 10.4}
{"SMILES": "O=C(NC(=S)Nc1ccc([N+](=O)[O-])cc1)c1ccc2ccccc2c1", "read-out": "cell growth or viability", "time": "48 h", "IC50 [µM]": 5.24}
{"SMILES": "CN1C(=O)/C(=N\\NC(=O)c2cc3ccccc3[nH]2)c2cc(Cl)ccc21", "read-out": "cell growth or viability", "IC50 [µM]": 2.13}
{"SMILES": "O=C(N/N=C/c1cccn1CCN1CCCC1)Nc1cc2c(Nc3ccc(F)c(Cl)c3)ncnc2cc1O[C@H]1CCOC1", "read-out": "cell growth or viability", "method": "MTT", "time": "72 h", "IC50 [µM]": 2.39}
{"SMILES": "O=C(O)c1ccc(-n2nc(-c3ccccc3O)nc2-c2ccccc2O)cc1", "read-out": "cell growth or viability", "method": "MTT", "time": "72 h", "IC50 [µM]": 12.1}
{"SMILES": "O=C(Nc1nnnn1C1CCCCC1)c1ccc2ccccc2c1", "read-out": "cell growth or viability", "time": "48 h", "IC50 [µM]": 1.12}
{"SMILES": "CS(=O)(=O)c1ccc(-n2cc(/C=N/N=c3\\[nH]c(-c4ccc([N+](=O)[O-])cc4)cs3)c(-c3ccc([N+](=O)[O-])cc3)n2)cc1", "read-out": "cell growth or viability", "method": "MTT", "time": "48 h", "IC50 [µM]": 22.2}
{"SMILES": "COc1cc([C@@H]2c3cc4c(cc3[C@@H](O[C@@H]3O[C@@H]5CO[C@@H](C)O[C@H]5[C@H](O)[C@H]3O)[C@H]3COC(=O)[C@H]23)OCO4)cc(OC)c1O", "read-out": "cell growth or viability", "method": "fluorescence", "time": "48 h", "IC50 [µM]": 4.1}
{"SMILES": "CC1=C(O)C(=O)C=C2C1=CC=C1[C@@]2(C)CC[C@@]2(C)[C@@H]3C[C@](C)(C(=O)OCCCCCO)CC[C@]3(C)CC[C@]12C", "read-out": "cell growth or viability", "method": "MTT", "time": "48 h", "IC50 [µM]": "> 100"}
{"SMILES": "Oc1ncnc2cc(Nc3nc(-c4ccccc4)cs3)ccc12", "read-out": "cell growth or viability", "method": "MTT", "IC50 [µM]": 24.7}
{"SMILES": "Cc1cc(C)n(-c2nc(NN=Cc3c[nH]c4ccccc34)nc(Nc3ccc(Br)cc3)n2)n1", "read-out": "cell growth or viability", "method": "SRB", "time": "72 h", "IC50 [µM]": 6.1}
{"SMILES": "CCCCNC(=O)NNC(=O)c1cccc(Nc2nccc(-c3ccncc3)n2)c1", "read-out": "cell growth or viability", "method": "MTT", "time": "24 h", "IC50 [µM]": 30.6}
{"SMILES": "COc1cccc(C(=O)O[C@@H]2CN3Cc4c(cc5c(c4OC)OCO5)[C@@]24C=C[C@H](OC)C[C@@H]34)c1", "read-out": "cell growth or viability", "method": "WST-1", "IC50 [µM]": "> 10"}
